From ChEMBL document CHEMBL2311438, “Synthesis and biological evaluation of 4-hydroxy-4-(4-methoxyphenyl)-substituted proline and pyrrolidin-2-ylacetic acid derivatives as GABA uptake inhibitors” (Bioorg Med Chem, 2013)

Experiments:
Sus scrofa [1] = species on record: Sus scrofa; assay: Inhibition of GAT1-mediated [3H]GABA uptake in porcine frontal cortex membrane fraction 2B assessed as remaining GABA uptake activity preincubated at 100 uM for 10 mins by scintillation counting; type: cell membranes
In short: (§1)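 Preliminary single-concentration screen giving percent remaining GABA uptake. Membranes were preincubated with compound for 10 min at 37 °C in Tris-HCl pH 7.2 saline with glucose. Then 50 nM [³H]GABA plus unlabelled GABA was added for 4 min at 37 °C. Filtration harvest onto NaCl-presoaked glass-fibre filters, saline washes, liquid scintillation counting. IC50 pursued only when uptake fell below 50%.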

[2] = Inhibition of GAT1-mediated [3H]GABA uptake in porcine frontal cortex membrane fraction 2B compound preincubated for 10 mins by scintillation counting; type: cell membranes, Sus scrofa
In short: (§2)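 50 nM [³H]GABA plus unlabelled GABA added, then 4 min at 37 °C. Stopped by filtration through glass-fibre filters presoaked in 0.9% NaCl, washed, scintillation counted. Triplicate; IC50 as mean ± SEM.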

Sus scrofa [3] = species on record: Sus scrofa; assay: Inhibition of GAT3-mediated [3H]GABA uptake in porcine brain stem membrane fraction 2C assessed as remaining GABA uptake activity preincubated at 100 uM for 10 mins by scintillation counting; type: cell membranes; in short: as §1
[4] = Inhibition of GAT3-mediated [3H]GABA uptake in porcine brain stem membrane fraction 2C compound preincubated for 10 mins by scintillation counting; type: cell membranes, Sus scrofa; in short: as §2
[5] = Inhibition of GAT1-mediated [3H]GABA uptake in bovine frontal cortex membrane fraction 2B compound preincubated for 10 mins by scintillation counting; type: cell membranes, Bos taurus; in short: as §2
[6] = Inhibition of GAT3-mediated [3H]GABA uptake in bovine brain stem membrane fraction 2C compound preincubated for 10 mins by scintillation counting; type: cell membranes, Bos taurus; in short: as §2
Bos taurus [7] = species on record: Bos taurus; assay: Inhibition of GAT1-mediated [3H]GABA uptake in bovine frontal cortex membrane fraction 2B assessed as remaining GABA uptake activity preincubated at 100 uM for 10 mins by scintillation counting; type: cell membranes; in short: as §1
Bos taurus [8] = species on record: Bos taurus; assay: Inhibition of GAT3-mediated [3H]GABA uptake in bovine brain stem membrane fraction 2C assessed as remaining GABA uptake activity preincubated at 100 uM for 10 mins by scintillation counting; type: cell membranes; in short: as §1
[9] = Inhibition of GAT3-mediated [3H]GABA uptake in calf brain stem membrane fraction 2C compound preincubated for 10 mins by scintillation counting; type: cell membranes, Bos taurus; in short: as §2
Bos taurus [10] = species on record: Bos taurus; assay: Inhibition of GAT3-mediated [3H]GABA uptake in calf brain stem membrane fraction 2C assessed as remaining GABA uptake activity preincubated at 100 uM for 10 mins by scintillation counting; type: cell membranes; in short: as §1
[11] = Inhibition of GAT1-mediated [3H]GABA uptake in calf frontal cortex membrane fraction 2B compound preincubated for 10 mins by scintillation counting; type: cell membranes, Bos taurus; in short: as §2
Bos taurus [12] = species on record: Bos taurus; assay: Inhibition of GAT1-mediated [3H]GABA uptake in calf frontal cortex membrane fraction 2B assessed as remaining GABA uptake activity preincubated at 100 uM for 10 mins by scintillation counting; type: cell membranes; in short: as §1

| SMILES | Activity (Sus scrofa [1]) [%] | IC50 [2] [µM] | Activity (Sus scrofa [3]) [%] | IC50 [4] [µM] | further results |
| --- | --- | --- | --- | --- | --- |
| COc1ccc([C@@]2(O)CN[C@H](C(=O)O)C2)cc1 | > 50 | > 100 | > 50 | > 100 | – |
| COc1ccc([C@@]2(O)C[C@@H](C(=O)O)N(CCC=C(c3ccccc3)c3ccccc3)C2)cc1 | – | – | – | – | IC50 [5]: > 100 µM; IC50 [6]: > 100 µM; Activity (Bos taurus [7]): > 50%; Activity (Bos taurus [8]): > 50% |
| COc1ccc([C@]2(O)C[C@@H](C(=O)O)N(CCC=C(c3ccccc3)c3ccccc3)C2)cc1 | – | – | – | – | IC50 [5]: > 100 µM; IC50 [6]: 237 µM; Activity (Bos taurus [7]): > 50% |
| COc1ccc([C@@]2(O)C[C@H](C(=O)O)N(CCC=C(c3ccccc3)c3ccccc3)C2)cc1 | – | – | – | – | IC50 [9]: > 100 µM; Activity (Bos taurus [10]): > 50%; IC50 [11]: > 100 µM; Activity (Bos taurus [12]): > 50% |
| COc1ccc(C(OCCN2C[C@](O)(c3ccc(OC)cc3)C[C@@H]2C(=O)O)(c2ccc(OC)cc2)c2ccc(OC)cc2)cc1 | – | 71 | – | – | IC50 [6]: > 100 µM; Activity (Bos taurus [8]): > 50% |
| COc1ccc([C@]2(O)CN[C@@H](C(=O)O)C2)cc1 | > 50 | > 100 | > 50 | > 100 | – |
| COc1ccc([C@]2(O)CN[C@@H](CC(=O)O)C2)cc1 | > 50 | > 100 | > 50 | > 100 | – |
| COc1ccc([C@@]2(O)CN[C@H](CC(=O)O)C2)cc1 | > 50 | > 100 | > 50 | > 100 | – |
| COc1ccc(C(OCCN2C[C@@](O)(c3ccc(OC)cc3)C[C@H]2CC(=O)O)(c2ccc(OC)cc2)c2ccc(OC)cc2)cc1 | – | 75.2 | – | 78.9 | – |
| COc1ccc([C@]2(O)C[C@@H](CC(=O)O)N(CCC=C(c3sccc3C)c3sccc3C)C2)cc1 | > 50 | > 100 | – | 124 | – |
| COc1ccc([C@]2(O)C[C@H](C(=O)O)N(CCC=C(c3ccccc3)c3ccccc3)C2)cc1 | – | – | – | – | IC50 [9]: > 100 µM; Activity (Bos taurus [10]): > 50%; IC50 [11]: > 100 µM; Activity (Bos taurus [12]): > 50% |
| COc1ccc([C@@]2(O)C[C@@H](CC(=O)O)N(CCC=C(c3sccc3C)c3sccc3C)C2)cc1 | > 50 | > 100 | – | 122 | – |
| COc1ccc(C(OCCN2C[C@@](O)(c3ccc(OC)cc3)C[C@@H]2CC(=O)O)(c2ccc(OC)cc2)c2ccc(OC)cc2)cc1 | – | 59.2 | – | 66.1 | – |
| COc1ccc([C@@]2(O)C[C@H](CC(=O)O)N(CCC=C(c3sccc3C)c3sccc3C)C2)cc1 | – | 114 | > 50 | > 100 | – |
| COc1ccc(C(OCCN2C[C@](O)(c3ccc(OC)cc3)C[C@H]2C(=O)O)(c2ccc(OC)cc2)c2ccc(OC)cc2)cc1 | – | – | – | – | IC50 [5]: 45.1 µM; IC50 [6]: 29.7 µM |
| COc1ccc([C@]2(O)C[C@H](CC(=O)O)N(CCC=C(c3sccc3C)c3sccc3C)C2)cc1 | > 50 | > 100 | > 50 | > 100 | – |
| COc1ccc(C(OCCN2C[C@@](O)(c3ccc(OC)cc3)C[C@H]2C(=O)O)(c2ccc(OC)cc2)c2ccc(OC)cc2)cc1 | – | – | – | – | IC50 [5]: 68.1 µM; IC50 [6]: 63.3 µM |
| COc1ccc(C(OCCN2C[C@](O)(c3ccc(OC)cc3)C[C@@H]2CC(=O)O)(c2ccc(OC)cc2)c2ccc(OC)cc2)cc1 | – | 64.5 | – | 65.4 | – |
| COc1ccc(C(OCCN2C[C@@](O)(c3ccc(OC)cc3)C[C@@H]2C(=O)O)(c2ccc(OC)cc2)c2ccc(OC)cc2)cc1 | – | 56 | – | 38 | – |
| COc1ccc(C(OCCN2C[C@](O)(c3ccc(OC)cc3)C[C@H]2CC(=O)O)(c2ccc(OC)cc2)c2ccc(OC)cc2)cc1 | – | 48.4 | – | 66.7 | – |
